Values after ≈ are worked out from the molar mass of the structure shown.
Assays:
[1] = Cmax in Wistar rat at 10 mg/kg, po by UPLC-MS/MS analysis; type: ADME, organism-based; parameters: dose 10 mg/kg, route oral; settings: in vivo
Procedure, shortened: (§1)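 Male Wistar rats received 1 mg/kg iv or 10 mg/kg po. Blood was drawn from the retro-orbital plexus at set time points and centrifuged (3000 rpm, 10 min, 4 °C). Plasma was stored at −20 °C and prepared by protein precipitation for analysis. Oral exposure was measured over 0–6 h. Values are mean ± SD, n = 2.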

[2] = Tmax in Wistar rat at 10 mg/kg, po by UPLC-MS/MS analysis; type: ADME, organism-based; parameters: dose 10 mg/kg, route oral; settings: in vivo
Procedure, shortened: (§2)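 Wistar rats dosed 1 mg/kg iv or 10 mg/kg po. Blood drawn from the retro-orbital plexus at set time points. Plasma separated by centrifugation (3000 rpm, 10 min, 4 °C) and stored at −20 °C until analysis. Values are mean of n = 2.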

[3] = (§3) AUC (0 to 6 hrs) in Wistar rat at 10 mg/kg, po by UPLC-MS/MS analysis; type: ADME, organism-based, Plasma; parameters: time < 6 hr, dose 10 mg/kg, route oral; settings: Wistar, plasma; procedure, shortened: as §1
[4] = Half life in Wistar rat at 1 mg/kg, iv by UPLC-MS/MS analysis; type: ADME, organism-based; parameters: dose 1 mg/kg, route intravenous; settings: in vivo; procedure, shortened: as §1
[5] = Clearance in Wistar rat at 1 mg/kg, iv by UPLC-MS/MS analysis; type: ADME, organism-based; parameters: dose 1 mg/kg, route intravenous; settings: in vivo; procedure, shortened: as §1
[6] = Volume of distribution at steady state in Wistar rat at 1 mg/kg, iv by UPLC-MS/MS analysis; type: ADME, organism-based; parameters: dose 1 mg/kg, route intravenous; settings: in vivo, read-out: Vdss; procedure, shortened: as §2
[7] = (§4) Bioavailability in Wistar rat at 10 mg/kg, po and at 1 mg/kg, iv measured up to 6 hrs; type: ADME, organism-based; settings: Wistar, in vivo; procedure, shortened: as §1
[8] = Metabolic stability in rat liver microsomes assessed as metabolic rate at 5 uM after 30 mins by UPLC-MS/MS analysis; type: ADME, Microsome; settings: read-out: Activity
Procedure, shortened: (§5)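 Test compound at 5 μM incubated 30 min at 37 °C with liver microsomes (1 mg/mL protein), with and without NADPH. Parent compound quantified by UPLC-MS/MS. Metabolic rate taken from parent peak area with NADPH versus without.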

[9] = Metabolic stability in human liver microsomes assessed as metabolic rate at 5 uM after 30 mins by UPLC-MS/MS analysis; type: ADME, Microsome; settings: read-out: Activity; procedure, shortened: as §5
[10] = Solubility of the compound at pH 7.4; type: physicochemical; settings: buffer
[11] = Solubility of the compound at pH 1.0; type: physicochemical; settings: buffer
Rattus norvegicus [12] = experiment: as §3; type: ADME, organism-based, Plasma; parameters: time < 6 hr, dose 10 mg/kg, route oral; settings: in vivo, 6 h; procedure, shortened: as §1
Rattus norvegicus [13] = experiment: as §4; type: ADME, organism-based; settings: in vivo, 6 h; procedure, shortened: as §1

Cmax [1] [nM]	Tmax [2] [h]	AUC(0-t) at 6 h [3] [µM·h]	half-life [4] [h]	clearance [5] [mL/min/kg]	Vd [6] [L/kg]	bioavailability [7] [%]	metabolised at 0.5 h, 5 µM [8] [%]	metabolised at 0.5 h, 5 µM [9] [%]	solubility [10] [µg/mL]	solubility [11] [µg/mL]	AUC (Rattus norvegicus [12]) [µM·h]	F (Rattus norvegicus [13]) [%]	SMILES
200	0.3	0.48	2.3	102	13.7	16							[O-][n+]1ccc2c(-c3ccc(F)cc3F)cc(C3CCNCC3)nc2c1-c1c(Cl)cccc1Cl
5300	3.5		7.4		1.7		9	< 5	27 (≈ 77.5 µM)	41 (≈ 118 µM)	29.5	38	Cc1ccccc1-c1c2nccc(-c3ccc(F)cc3F)c2cc[n+]1[O-]
90	0.3	0.05	4.6	59	10.3	< 10							[O-][n+]1ccc2c(-c3ccc(F)cc3F)cc(NC3CCNCC3)nc2c1-c1c(F)cccc1F

— ChEMBL document CHEMBL1914450, “1,7-Naphthyridine 1-oxides as novel potent and selective inhibitors of p38 mitogen activated protein kinase” (J Med Chem, 2011)
